Data published in ChEMBL document CHEMBL1128448, “Synthesis and antifungal activity of new azole derivatives containing an N-acylmorpholine ring” (1995).
Values after ≈ are worked out from the molar mass of the structure shown.

Tests used:
Format in all cases: functional
[1] = tested on: Aspergillus fumigatus; test: In vitro evaluation of minimum inhibitory concentration against Aspergillus fumigatus 33
Summary of the method: (§1)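 Stocks are 800 μg/mL in 50% ethanol. Each plate gets 10 μL of inoculum at 10^5 cfu/mL. Incubation at 25 °C, 48 h for yeasts and 120 h for dermatophytes and molds. Organisms are ATCC strains or clinical isolates.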

[2] = tested on: Aspergillus niger; test: In vitro evaluation of minimum inhibitory concentration against Aspergillus niger 18; summary of the method: as §1
[3] = tested on: Candida albicans; test: In vitro evaluation of minimum inhibitory concentration against Candida albicans 76; summary of the method: as §1
[4] = tested on: Candida albicans; test: In vivo evaluation of minimum inhibitory concentration against Candida albicans 406
Summary of the method: (§2)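 Broth macrodilution MIC following NCCLS M27-P, in RPMI-1640 buffered with 0.165 M MOPS. Fluconazole was dissolved in water and other drugs in DMSO. C. parapsilosis ATCC 22019 served as the reference strain in every run. MIC was the lowest concentration giving turbidity at or below the 80% inhibition standard.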

[5] = tested on: Candida albicans; test: In vivo evaluation of minimum inhibitory concentration against Candida albicans 60; summary of the method: as §2
[6] = tested on: Candida albicans; test: Evaluation of In vitro antifungal activity against Candida albicans 2.01 by broth macro dilution method
Summary of the method: (§3)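 Yeast MIC and MFC by broth macrodilution per NCCLS M27-P in RPMI-1640 buffered with 0.165 M MOPS. Fluconazole in sterile water, other drugs in DMSO. C. parapsilosis ATCC 22019 is the reference strain in each run. MIC is the lowest concentration with turbidity ≤ the 80% inhibition standard. For MFC, 0.04 mL from clear tubes is plated on Sabouraud agar; MFC is the lowest concentration giving ≤1 colony.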

[7] = tested on: Candida albicans; test: Evaluation of In vitro antifungal activity against Candida albicans 31 by broth macro dilution method; summary of the method: as §3
[8] = tested on: Candida albicans; test: Evaluation of In vitro antifungal activity against Candida albicans 406 by broth macro dilution method; summary of the method: as §3
[9] = tested on: Candida albicans; test: Evaluation of In vitro antifungal activity against Candida albicans 76 by broth macro dilution method; summary of the method: as §3
[10] = tested on: Candida albicans; test: Evaluation of In vitro antifungal activity against Candida albicans ATCC 10231 by broth macro dilution method; summary of the method: as §3
[11] = tested on: Candida albicans; test: Evaluation of In vitro antifungal activity against Candida albicans C52 by broth macro dilution method; summary of the method: as §3
[12] = tested on: Candida albicans; test: Evaluation of […] antifungal activity against Candida albicans 60 by broth macro dilution method; summary of the method: as §3
[13] = tested on: Meyerozyma guilliermondii; test: Evaluation of In vitro antifungal activity against Candida guilliermondii 26 by broth macro dilution method; summary of the method: as §3
[14] = tested on: Meyerozyma guilliermondii; test: In vitro evaluation of minimum inhibitory concentration against Candida guilliermondii 26; summary of the method: as §1
[15] = tested on: Pichia kudriavzevii; test: Evaluation of In vitro antifungal activity against Candida krusei 70 by broth macro dilution method; summary of the method: as §3
[16] = tested on: Pichia kudriavzevii; test: In vitro evaluation of minimum inhibitory concentration against Candida krusei 70; summary of the method: as §1
[17] = tested on: Kluyveromyces marxianus; test: Evaluation of In vitro antifungal activity against Candida pseudotropicalis ATCC 28838 by broth macro dilution method; summary of the method: as §3
[18] = tested on: Kluyveromyces marxianus; test: Evaluation of In vitro antifungal activity against yeasts by broth macro dilution method; summary of the method: as §3
[19] = tested on: Candida parapsilosis; test: Evaluation of In vitro antifungal activity against Candida parapsilosis ATCC 22019 by broth macro dilution method; settings: Lodderomyces parapsilosis; summary of the method: as §3
[20] = tested on: Candida parapsilosis; test: Evaluation of In vitro antifungal activity against Candida parapsilosis C292 by broth macro dilution method; settings: Lodderomyces parapsilosis; summary of the method: as §3
[21] = tested on: Candida parapsilosis; test: Evaluation of In vitro antifungal activity against Candida parapsilosis C74 by broth macro dilution method; settings: Lodderomyces parapsilosis; summary of the method: as §3
[22] = tested on: Candida parapsilosis; test: In vitro evaluation of minimum inhibitory concentration against Candida parapsilosis 61; summary of the method: as §1
[23] = tested on: Candida tropicalis; test: Evaluation of In vitro antifungal activity against Candida tropicalis 2.11 by broth macro dilution method; summary of the method: as §3

C[C@H]1N(C(=O)c2ccc(C(F)(F)F)cc2)CCO[C@@]1(Cn1cncn1)c1ccc(F)cc1F (stereo in doubt; (-)-41)
MIC [1]: 40 µg/mL (≈ 85.8 µM) | MIC [2]: 80 µg/mL (≈ 172 µM) | MIC [3]: 1.25 µg/mL (≈ 2.68 µM) | MIC [4]: 0.15 µg/mL (≈ 0.322 µM) | MIC [5]: 0.31 µg/mL (≈ 0.665 µM) | MFC [6]: > 64 µg/mL | MIC [6]: 0.25 µg/mL (≈ 0.536 µM) | MFC [7]: > 64 µg/mL | MIC [7]: 0.125 µg/mL (≈ 0.268 µM) | MFC [8]: > 64 µg/mL | MIC [8]: 0.25 µg/mL (≈ 0.536 µM) | MFC [9]: > 64 µg/mL | MIC [9]: 0.125 µg/mL (≈ 0.268 µM) | MFC [10]: > 64 µg/mL | MIC [10]: 0.25 µg/mL (≈ 0.536 µM) | MFC [11]: > 64 µg/mL | MIC [11]: 0.125 µg/mL (≈ 0.268 µM) | MIC [12]: 0.25 µg/mL (≈ 0.536 µM) | MFC [13]: > 64 µg/mL | MIC [13]: 8 µg/mL (≈ 17.2 µM) | MIC [14]: 20 µg/mL (≈ 42.9 µM) | MFC [15]: > 64 µg/mL | MIC [15]: 32 µg/mL (≈ 68.6 µM) | MIC [16]: 40 µg/mL (≈ 85.8 µM) | MFC [17]: 32 µg/mL (≈ 68.6 µM) | MIC [18]: 0.125 µg/mL (≈ 0.268 µM) | MFC [19]: 4 µg/mL (≈ 8.58 µM) | MIC [19]: 2 µg/mL (≈ 4.29 µM) | MFC [20]: > 64 µg/mL | MIC [20]: 2 µg/mL (≈ 4.29 µM) | MFC [21]: 8 µg/mL (≈ 17.2 µM) | MIC [21]: 0.5 µg/mL (≈ 1.07 µM) | MIC [22]: 10 µg/mL (≈ 21.4 µM) | MFC [23]: > 64 µg/mL | MIC [23]: 4 µg/mL (≈ 8.58 µM)
